One block for each compound: values may come before it.
How the values were obtained:
[1] = target: T1, Cytosolic phospholipase A2 (Homo sapiens) (UniProt P47712); experiment: Percent inhibition of human GIVA PLA2 by the compound at a concentration (mole fraction) of 0.05
T1 sequence (whole entry): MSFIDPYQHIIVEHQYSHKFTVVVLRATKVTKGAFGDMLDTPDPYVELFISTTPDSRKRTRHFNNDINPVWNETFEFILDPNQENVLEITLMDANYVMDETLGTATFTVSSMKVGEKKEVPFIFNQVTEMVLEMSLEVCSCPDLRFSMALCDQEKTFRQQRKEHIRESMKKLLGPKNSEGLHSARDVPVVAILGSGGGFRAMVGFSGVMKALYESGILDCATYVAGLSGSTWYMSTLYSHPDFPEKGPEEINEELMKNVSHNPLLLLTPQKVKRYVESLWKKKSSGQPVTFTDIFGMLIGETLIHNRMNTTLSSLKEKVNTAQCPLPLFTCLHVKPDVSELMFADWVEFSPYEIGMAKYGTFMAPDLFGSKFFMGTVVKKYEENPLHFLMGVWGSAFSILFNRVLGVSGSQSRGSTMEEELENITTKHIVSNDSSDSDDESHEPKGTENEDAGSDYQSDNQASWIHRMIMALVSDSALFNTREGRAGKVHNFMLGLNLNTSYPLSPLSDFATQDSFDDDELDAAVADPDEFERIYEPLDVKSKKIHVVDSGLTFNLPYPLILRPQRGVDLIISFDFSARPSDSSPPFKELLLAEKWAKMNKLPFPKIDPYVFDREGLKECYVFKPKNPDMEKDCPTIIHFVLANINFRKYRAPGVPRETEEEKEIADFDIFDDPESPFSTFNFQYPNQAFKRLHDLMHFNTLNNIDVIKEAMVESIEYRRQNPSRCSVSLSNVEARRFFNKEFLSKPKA
How it was run: (§1)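 GIVA PLA2 activity measured on mixed micelles of TX-100 (400 μM), 1-palmitoyl-2-[14C]arachidonoyl PC (97 μM) and PIP2 (3 μM, 0.6 mol %). Inhibitor surface mole fraction varied within the micelles; percent inhibition calculated relative to a DMSO control. Xi(50) is the mole fraction giving 50% inhibition, obtained by a logarithmic or linear fit.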

Rattus norvegicus [2] = experiment: Compound was tested for in vivo analgesic activity in rat; type: functional
Rattus norvegicus [3] = experiment: Compound was tested for in vivo antiinflammatory activity in rat; type: functional, organism-based
How it was run: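 Carrageenan paw edema in Fisher 344 rats (150–200 g), both sexes. Edema induced by 0.1 mL 2% w/v carrageenan in saline, intradermal into the right footpad. Compound suspended in Tween 80/water and given ip at the same time. Rats killed at 3.5 h, injected minus uninjected paw weight taken, and % inhibition calculated vs water controls. Four concentrations tested, two groups of five; mean of two experiments.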

Mus musculus [4] = organism: Mus musculus; experiment: Compound was tested on P388D1 macrophage-like cell line (PGE2 production) for inhibition of the GIVA PLA2 in the long-term lipopolysaccharide; type: functional, organism-based
How it was run: (§2)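 P388D1 murine macrophages plated at 10^6 cells/well and left to adhere overnight. Starved 1 h in 0.2% FCS medium. Compound added in DMSO (<0.5% v/v) 30 min before 100 ng/mL LPS for 18 h. Medium PGE2 measured by enzyme immunoassay and normalized to DMSO/LPS controls. IC50 taken from a logarithmic fit.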

[5] = target: T1, Cytosolic phospholipase A2 (Homo sapiens); experiment: Mole fraction of compound in the total substrate interface required to inhibit human GIVA PLA2 by 50%; how it was run: as §1
Mus musculus [6] = organism: Mus musculus; experiment: Compound was tested on P388D1 macrophage-like cell line (AA-derived products) for inhibition of the GIVA PLA2 in the long-term lipopolysaccharide; type: functional, organism-based
[7] = target: T1, Cytosolic phospholipase A2 (Homo sapiens); experiment: Percent inhibition of human GIVA PLA2 by the compound at a concentration (mole fraction) of 0.01; how it was run: as §1
[8] = target: T1, Cytosolic phospholipase A2 (Homo sapiens); experiment: Percent inhibition of human GIVA PLA2 by the compound at a concentration (mole fraction) of 0.02; how it was run: as §1
[9] = target: T1, Cytosolic phospholipase A2 (Homo sapiens); experiment: Percent inhibition of human GIVA PLA2 by the compound at a concentration (mole fraction) of 0.08; how it was run: as §1
Mus musculus [10] = organism: Mus musculus; experiment: Tested on P388D1 macrophage-like cell line (PGE2 production) for inhibition of the GIVA PLA2 in the long-term lipopolysaccharide; type: functional, organism-based; how it was run: as §2
Mus musculus [11] = organism: Mus musculus; experiment: Tested on P388D1 macrophage-like cell line (AA-derived products) for inhibition of the GIVA PLA2 in the long-term lipopolysaccharide; type: functional, organism-based
[12] = in the assay text read “of 0.091” for “of 0.01”

- inhibition [1]: 0%
Compound: CCCCCCCC/C=C\CCCCCCCCNC(=O)C(=O)CCCCCCCCCCCCCC

- EC50 (Rattus norvegicus [3]): 0.008 mmol/kg
- IC50 (Mus musculus [4]): 10 µM
- X1(50) [5]: 0.017
- IC50 (Mus musculus [6]): 4.6 µM
Compound: CCCCCCCCCCCCCC(=O)C(=O)N[C@H](CCC(=O)O)CC(C)C
- Analgesic activity (Rattus norvegicus [2]): 69%

- X1(50) [5]: 0.047
Compound: CCCCCCCCCCOC[C@@H](CCC(=O)O)NC(=O)C(=O)CCCCCCCCCC

- EC50 (Rattus norvegicus [3]): 0.1 mmol/kg
- IC50 (Mus musculus [4]): 5.8 µM
- X1(50) [5]: 0.009
- IC50 (Mus musculus [6]): 7.6 µM
Compound: CCCCCCCCCCC(=O)C(=O)N[C@@H](CCCC)CCC(=O)O
- Analgesic activity (Rattus norvegicus [2]): 63%

- inhibition [7]: 0%
Compound: CCCCCCCCCCCCCCCCNC(=O)C(=O)CC

- inhibition [7, 12]: 24%
Compound: CCCCCCCCCCCCCC(=O)C(=O)N1CCC[C@H]1CCC(=O)O

- X1(50) [5]: 0.068
Compound: CCCCCCCCCCC(=O)C(=O)N[C@H](CCCC)CCC(=O)O

- inhibition [7]: 0%
Compound: NC(=O)C(=O)CCCCc1ccccc1

- X1(50) [5]: 0.045
Compound: CCCCCCCCCCOC[C@H](CCC(=O)O)NC(=O)C(=O)CCCCCCCCCC

- X1(50) [5]: 0.021
Compound: CCCCCCCCCCC(=O)C(=O)N[C@H](CCC(=O)O)CC(C)C

- inhibition [8]: 22%
Compound: CCCCCCCCCCCCCCC(=O)C(=O)NCCCCC

- inhibition [1]: 0%
Compound: CCCCCCC(=O)C(=O)NCCCC(=O)O

- inhibition [9]: 22%
Compound: CCCCCCCCCCCCCCCC(=O)NCCCC(=O)O

- inhibition [7]: 0%
Compound: CCCCCCCCCCCCCC(=O)C(N)=O

- X1(50) [5]: 0.01
Compound: CCCCCCCCCCCCCC(=O)C(=O)N[C@@H](CCCC)CCC(=O)O

- IC50 (Mus musculus [10]): 7.8 µM
- EC50 (Rattus norvegicus [3]): 0.01 mmol/kg
- IC50 (Mus musculus [11]): 8.6 µM
- X1(50) [5]: 0.017
Compound: CCCCCCCCCCCCCCC(=O)C(=O)NCCCC(=O)O
- Analgesic activity (Rattus norvegicus [2]): 93%

- inhibition [9]: 0%
Compound: CCCCCCCCCCCCCCC(=O)C(=O)NCCCC(=O)OC

- X1(50) [5]: 0.021
Compound: CCCCCCCCCCCCCC(=O)C(=O)N[C@@H](C)CCC(=O)O

- X1(50) [5]: 0.035
Compound: CCCCCCCCCCCCCC(=O)C(=O)N[C@H](CCC(=O)O)Cc1ccccc1

- inhibition [7, 12]: 24%
Compound: CCCCCCC(=O)C(=O)N[C@H](CCC(=O)O)Cc1ccccc1

- inhibition [7]: 0%
Compound: CCCCCCCC/C=C\CCCCCCCCNC(=O)C(=O)CCCCC

- inhibition [7, 12]: 0%
Compound: CCCCCCCCCCC(=O)C(=O)N1CCC[C@H]1CCC(=O)O

From ChEMBL document CHEMBL1148355, “Inhibition of group IVA cytosolic phospholipase A2 by novel 2-oxoamides in vitro, in cells, and in vivo” (J Med Chem, 2004)
